pIC50: −log10 of the molar value.
Legend:
Cynomolgus monkey = assay: Induction of early menses in cynomolgus monkey at 5 mg/kg, po; type: organism-based, Macaca fascicularis; design: dose 5 mg/kg, route oral; conditions: in vivo
[1] = Cmax in Sprague-Dawley rat at 5 mg/kg, po; type: ADME, organism-based; design: dose 5 mg/kg, route oral; conditions: in vivo
Method in brief: (§1)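 Female Sprague–Dawley rats dosed as 1-in-4 cassette or discrete studies. iv in DMSO/PEG200 20:80; po in aqueous 2% Tween 80/0.5% methyl cellulose. Parameters reported: C0, Cmax, t1/2, plasma clearance, Vss, AUC0-inf and %F.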

[2] = Half life in Sprague-Dawley rat at 1 mg/kg, iv; type: ADME, organism-based; design: dose 1 mg/kg, route intravenous; conditions: in vivo; method in brief: as §1
[3] = Cmax in cynomolgus monkey at 5 mg/kg, po; type: ADME, organism-based, Macaca fascicularis; design: dose 5 mg/kg, route oral; conditions: in vivo
[4] = Stability in cynomolgus monkey liver microsome assessed as half life; type: ADME, Macaca fascicularis; conditions: liver microsomes
Method in brief: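 Female rat, cynomolgus monkey and human liver microsome stability; half-life (min) reported.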

Rattus norvegicus = assay: Drug level in Sprague-Dawley rat at 1 mg/kg, iv; type: ADME, organism-based; design: dose 1 mg/kg, route intravenous; conditions: in vivo; method in brief: as §1
[5] = Plasma clearance in cynomolgus monkey at 1 mg/kg, iv; type: ADME, organism-based, Macaca fascicularis; design: dose 1 mg/kg, route intravenous
[6] = Plasma clearance in cynomolgus monkey at […], iv; type: ADME, organism-based, Macaca fascicularis; design: dose 0.25 mg/kg, route intravenous
Rhesus monkey [7] = assay: Effect on functionalis KI67 assessed as number of KI67 labeled cells of rhesus monkey; type: functional, Macaca mulatta
Method in brief: (§2)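 Adult female rhesus macaques (n=3) with regular cycles dosed 10 mg/(kg·day) po in 2% Tween 80/0.5% methylcellulose with cherry flavoring for 28 days from cycle day 2. Serum estradiol and progesterone measured every 3 days. Necropsy on day 28. Uterine weights are of half the uterus; KI-67 and mitotic indices counted per 1000 cells. Values given as mean ± SE.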

[8] = biological target: T1, Mineralocorticoid receptor (Homo sapiens, UniProt P08235); assay: Antagonist activity at human MR ligand binding domain expressed in african green monkey COS7 cells in presence of aldosterone by Gal4 hybrid assay; type: cell-based, COS-7
T1 sequence (P08235 whole entry): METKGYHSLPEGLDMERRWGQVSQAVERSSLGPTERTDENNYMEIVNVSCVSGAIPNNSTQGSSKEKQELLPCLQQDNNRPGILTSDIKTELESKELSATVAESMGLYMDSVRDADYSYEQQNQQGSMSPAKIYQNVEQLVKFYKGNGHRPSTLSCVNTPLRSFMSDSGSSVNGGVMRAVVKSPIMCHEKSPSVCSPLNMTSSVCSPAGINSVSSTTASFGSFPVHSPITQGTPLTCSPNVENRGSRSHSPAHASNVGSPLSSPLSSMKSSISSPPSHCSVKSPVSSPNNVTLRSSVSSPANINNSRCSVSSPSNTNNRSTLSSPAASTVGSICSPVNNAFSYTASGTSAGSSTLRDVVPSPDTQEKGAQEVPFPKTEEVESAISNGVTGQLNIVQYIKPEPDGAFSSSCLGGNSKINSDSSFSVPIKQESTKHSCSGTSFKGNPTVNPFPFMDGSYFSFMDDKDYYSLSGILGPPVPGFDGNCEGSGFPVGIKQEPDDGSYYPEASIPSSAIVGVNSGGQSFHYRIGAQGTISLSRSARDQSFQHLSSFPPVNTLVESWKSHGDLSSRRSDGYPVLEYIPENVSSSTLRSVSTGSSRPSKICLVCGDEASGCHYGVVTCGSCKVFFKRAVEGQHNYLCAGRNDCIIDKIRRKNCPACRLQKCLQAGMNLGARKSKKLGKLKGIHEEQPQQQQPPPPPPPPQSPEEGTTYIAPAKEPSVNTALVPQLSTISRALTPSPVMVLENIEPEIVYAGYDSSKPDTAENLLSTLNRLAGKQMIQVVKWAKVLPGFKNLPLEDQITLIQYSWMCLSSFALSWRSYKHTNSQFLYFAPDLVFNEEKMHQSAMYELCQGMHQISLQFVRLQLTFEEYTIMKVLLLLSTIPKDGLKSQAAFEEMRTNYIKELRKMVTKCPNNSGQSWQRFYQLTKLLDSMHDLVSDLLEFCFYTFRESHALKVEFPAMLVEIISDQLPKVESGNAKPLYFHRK
Method in brief: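 Gal4-steroid receptor LBD fusion plasmid plus GAL4_UAS (5 copies, E1b TATA)-luciferase reporter, 50 ng/well each, transfected 16 h into COS-7 cells grown in phenol red-free DMEM with 10% charcoal/dextran-treated FBS. Compound treatment 20 h, then luciferase read-out. Antagonist mode uses 3 nM aldosterone (hMR) or 5 nM 17β-estradiol (hER). Values are the average of at least duplicate determinations.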

[9] = Oral bioavailability in cynomolgus monkey at 5 mg/kg; type: ADME, organism-based, Macaca fascicularis; conditions: in vivo
Androgen receptor = biological target: T2, Androgen receptor (Homo sapiens, UniProt P10275)
T2 sequence (P10275 whole entry): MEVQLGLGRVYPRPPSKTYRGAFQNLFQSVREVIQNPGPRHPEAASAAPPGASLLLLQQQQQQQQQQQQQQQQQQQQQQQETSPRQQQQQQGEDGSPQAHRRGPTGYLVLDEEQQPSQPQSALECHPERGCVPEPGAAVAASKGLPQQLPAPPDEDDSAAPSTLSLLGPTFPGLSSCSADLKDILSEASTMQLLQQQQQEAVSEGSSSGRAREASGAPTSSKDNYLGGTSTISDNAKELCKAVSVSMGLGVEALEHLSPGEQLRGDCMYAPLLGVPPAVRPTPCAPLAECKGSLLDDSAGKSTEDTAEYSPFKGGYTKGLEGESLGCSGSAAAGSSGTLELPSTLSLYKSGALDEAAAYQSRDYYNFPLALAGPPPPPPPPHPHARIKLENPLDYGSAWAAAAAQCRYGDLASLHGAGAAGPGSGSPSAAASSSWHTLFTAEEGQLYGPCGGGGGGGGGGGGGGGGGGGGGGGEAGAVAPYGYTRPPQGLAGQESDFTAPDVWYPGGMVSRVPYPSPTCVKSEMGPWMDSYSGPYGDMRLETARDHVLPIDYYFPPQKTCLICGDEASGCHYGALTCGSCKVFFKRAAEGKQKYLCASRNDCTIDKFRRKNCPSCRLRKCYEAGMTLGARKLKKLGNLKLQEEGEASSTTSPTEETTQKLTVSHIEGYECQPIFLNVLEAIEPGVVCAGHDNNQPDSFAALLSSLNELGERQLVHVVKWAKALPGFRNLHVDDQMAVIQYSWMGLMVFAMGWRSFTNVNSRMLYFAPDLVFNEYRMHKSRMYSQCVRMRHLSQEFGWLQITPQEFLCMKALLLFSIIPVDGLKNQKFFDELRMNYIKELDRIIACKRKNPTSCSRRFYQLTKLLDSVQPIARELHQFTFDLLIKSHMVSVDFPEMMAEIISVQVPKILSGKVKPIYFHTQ

[10] = AUC (0 to infinity) in Sprague-Dawley rat at 0.5 mg/kg, iv; type: ADME, organism-based; design: time infinity, dose 0.5 mg/kg, route intravenous; conditions: plasma
Rhesus monkey [11] = assay: Effect on cell proliferation in rhesus monkey assessed as number of mitotic cells per 1000 cells
Rhesus monkey [12] = assay: Effect on endometrium thickness of rhesus monkey; type: functional, Macaca mulatta; method in brief: as §2
[13] = Plasma clearance in Sprague-Dawley rat at 1 mg/kg, iv; type: ADME, organism-based; design: dose 1 mg/kg, route intravenous; method in brief: as §1
[14] = Plasma clearance in Sprague-Dawley rat at 0.5 mg/kg, iv; type: ADME, organism-based; design: dose 0.5 mg/kg, route intravenous; method in brief: as §1
[15] = Drug level in cynomolgus monkey at 1 mg/kg, iv; type: ADME, organism-based, Macaca fascicularis; design: dose 1 mg/kg, route intravenous; conditions: in vivo
[16] = Half life in Sprague-Dawley rat at 5 mg/kg, po; type: ADME, organism-based; design: dose 5 mg/kg, route oral; conditions: in vivo; method in brief: as §1

Cn1c(C#N)ccc1-c1cc(F)c2c(c1)C(C)(C)C(=O)N2
Activity (Cynomolgus monkey): 75%
Cmax [1]: 0.414 µg/mL
half-life [2]: 9.4 h
Cmax [3]: 0.179 µg/mL
half-life [4]: 0.317 h
Drug uptake (Rattus norvegicus): 528 ng/mL
clearance [5]: 0.42 L/h/kg
clearance [6]: 0.42 L/h/kg
Activity (Rhesus monkey [7]): 105
pIC50 [8]: 5.43
bioavailability [9]: 49%
pIC50 (Androgen receptor): 6.71
AUC(0-inf) [10]: 1.98 µg·h/mL
Activity (Rhesus monkey [11]): 2.2
Activity (Rhesus monkey [12]): 2.2 mm
clearance [13]: 0.24 L/h/kg
clearance [14]: 0.24 L/h/kg
C0 [15]: 0.856 µg/mL
half-life [16]: 9.3 h
